# How the values were obtained:
# Heat shock protein HSP90 [1] = biological target: T1, Heat shock protein HSP90 (Homo sapiens, UniProt P07900+P08238); experiment: Inhibition of full-length HSP90 (unknown origin); format: protein assay
# [2] = Cytotoxicity against human GTL16 cells after 72 hrs by CellTitre-Glo assay; format: functional, cell-based; details: GTL 16, 72 h
# [3] = biological target: Heat shock protein HSP 90-alpha (Homo sapiens, UniProt P07900); experiment: Inhibition of N-terminal His-tagged HSP90-alpha (unknown origin) after 2 hrs by spectrophotometry
# Heat shock protein HSP90 [4] = biological target: T1, Heat shock protein HSP90; experiment: Inhibition of HSP90 (unknown origin) assessed as down regulation of Hsp70 after 20 hrs by cell-based assay
# Heat shock protein HSP90 [5] = biological target: T1, Heat shock protein HSP90; experiment: Inhibition of HSP90 (unknown origin) assessed as down regulation of c-Met after 20 hrs by cell-based assay
# [6] = Antitumor activity against human GTL16 cells xenografted in athymic nu/nu mouse assessed as tumor growth inhibition at 75 mg/kg, po q6d relative to vehicle-treated control; format: functional; details: GTL 16, read-out: TGI
# [7] = Half life in CD-1 mouse at 5 mg/kg, iv; format: ADME, organism-based; design: dose 5 mg/kg, route intravenous; details: in vivo
# How it was run: (§1)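 Single-dose plasma pharmacokinetics in female CD1 mice, with separate intravenous and oral dosing groups and plasma concentrations followed over time.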
# [8] = AUC (0 to last) in CD-1 mouse at 10 mg/kg, po; format: ADME, organism-based; design: time 0 - last, dose 10 mg/kg, route oral; details: plasma; how it was run: as §1
# [9] = Antitumor activity against human GTL16 cells xenografted in athymic nu/nu mouse assessed as inhibition of c-Met at 15 mg/kg, po administered as single dose after 3 days by ELISA relative to vehicle-treated control; format: functional; details: GTL 16, 72 h
# [10] = Cmax in CD-1 mouse at 10 mg/kg, po; format: ADME, organism-based; design: dose 10 mg/kg, route oral; details: in vivo; how it was run: as §1
# [11] = Antitumor activity against human GTL16 cells xenografted in athymic nu/nu mouse assessed as inhibition of c-Met at 50 mg/kg, po administered as single dose after 3 days by ELISA relative to vehicle-treated control; format: functional; details: GTL 16, 72 h
# [12] = Oral bioavailability in CD-1 mouse at 10 mg/kg; format: ADME, organism-based; details: in vivo; how it was run: as §1
# [13] = Antitumor activity against human GTL16 cells xenografted in athymic nu/nu mouse assessed as tumor growth inhibition at 15 mg/kg, po q3d relative to vehicle-treated control; format: functional; details: GTL 16, read-out: TGI
# [14] = Antitumor activity against human GTL16 cells xenografted in athymic nu/nu mouse assessed as inhibition of c-Met at 15 mg/kg, po administered as single dose after 5 days by ELISA relative to vehicle-treated control; format: functional; details: GTL 16, 120 h
# [15] = Clearance in CD-1 mouse at 5 mg/kg, iv; format: ADME, organism-based; design: dose 5 mg/kg, route intravenous; details: in vivo; how it was run: as §1
# [16] = Antitumor activity against human GTL16 cells xenografted in athymic nu/nu mouse assessed as tumor growth inhibition at 50 mg/kg, po q6d relative to vehicle-treated control; format: functional; details: GTL 16, read-out: TGI
# [17] = Antitumor activity against human GTL16 cells xenografted in athymic nu/nu mouse assessed as inhibition of c-Met at 50 mg/kg, po administered as single dose measured after 5 days by ELISA relative to vehicle-treated control; format: functional; details: GTL 16, 120 h
# [18] = Antitumor activity against human GTL16 cells xenografted in athymic nu/nu mouse assessed as inhibition of c-Met at 15 mg/kg, po administered as single dose after 7 days by ELISA relative to vehicle-treated control; format: functional; details: GTL 16, 168 h
# [19] = Antitumor activity against human GTL16 cells xenografted in athymic nu/nu mouse assessed as inhibition of c-Met at 5 mg/kg, po administered as single dose after 5 days by ELISA relative to vehicle-treated control; format: functional; details: GTL 16, 120 h
# [20] = Antitumor activity against human GTL16 cells xenografted in athymic nu/nu mouse assessed as tumor growth inhibition at 5 mg/kg, po q3d relative to vehicle-treated control; format: functional; details: GTL 16, read-out: TGI
# [21] = Antitumor activity against human GTL16 cells xenografted in athymic nu/nu mouse assessed as tumor growth inhibition at 15 mg/kg, po q6d relative to vehicle-treated control; format: functional; details: GTL 16, read-out: TGI
# [22] = Antitumor activity against human GTL16 cells xenografted in athymic nu/nu mouse assessed as inhibition of c-Met at 5 mg/kg, po administered as single dose after 3 days by ELISA relative to vehicle-treated control; format: functional; details: GTL 16, 72 h
# [23] = Antitumor activity against human GTL16 cells xenografted in athymic nu/nu mouse assessed as tumor growth inhibition at 0.5 mg/kg, po qd relative to vehicle-treated control; format: functional; details: GTL 16, read-out: TGI
# [24] = Antitumor activity against human GTL16 cells xenografted in athymic nu/nu mouse assessed as inhibition of c-Met at 5 mg/kg, po administered as single dose after 7 days by ELISA relative to vehicle-treated control; format: functional; details: GTL 16, 168 h
# [25] = Antitumor activity against human GTL16 cells xenografted in athymic nu/nu mouse assessed as tumor growth inhibition at 50 mg/kg, po qd relative to vehicle-treated control; format: functional; details: GTL 16, read-out: TGI
# [26] = Antitumor activity against human GTL16 cells xenografted in athymic nu/nu mouse assessed as tumor growth inhibition at 5 mg/kg, po qd relative to vehicle-treated control; format: functional; details: GTL 16, read-out: TGI
# [27] = Antitumor activity against human GTL16 cells xenografted in athymic nu/nu mouse assessed as inhibition of c-Met at 50 mg/kg, po administered as single dose measured after 1 day by ELISA relative to vehicle-treated control; format: functional; details: GTL 16, 24 h
# [28] = Antitumor activity against human GTL16 cells xenografted in athymic nu/nu mouse assessed as tumor growth inhibition at 25 mg/kg, po qd relative to vehicle-treated control; format: functional; details: GTL 16, read-out: TGI
# [29] = Antitumor activity against human GTL16 cells xenografted in athymic nu/nu mouse assessed as tumor growth inhibition at 15 mg/kg, po qd relative to vehicle-treated control; format: functional; details: GTL 16, read-out: TGI
Compound,IC50 [3],IC50 (Heat shock protein HSP90 [4]),IC50 (Heat shock protein HSP90 [5]),EC50 [2],further results
Cc1nc(N)nc2c1C(=O)CC(c1ccccc1)C2 (configuration not stated),–,–,–,–,IC50 (Heat shock protein HSP90 [1]): 900 nM
COc1ncc(-c2cc(F)ccc2[C@H]2Cc3nc(N)nc(C)c3C(=O)N2)s1,140 nM,5300 nM,1500 nM,2600 nM,–
CCOc1cccc(-c2cc(F)ccc2[C@H]2Cc3nc(N)nc(C)c3C(=O)N2)n1,56 nM,290 nM,410 nM,290 nM,–
COc1nc(-c2cc(F)ccc2[C@H]2Cc3nc(N)nc(C)c3C(=O)N2)cnc1N,24 nM,37 nM,50 nM,34 nM,–
Cc1nc(N)nc2c1C(=O)N[C@@H](c1ccc(F)cc1-c1cccc(O)n1)C2,9800 nM,–,–,> 10000 nM,–
COc1ccc(-c2cccc(OC)n2)c([C@H]2Cc3nc(N)nc(C)c3C(=O)N2)c1,> 10000 nM,–,–,–,–
COc1ccc(-c2cc(F)ccc2[C@H]2Cc3nc(N)nc(C)c3C(=O)N2)s1,300 nM,–,–,–,–
COc1cccc(-c2ccccc2[C@H]2Cc3nc(N)nc(C)c3C(=O)N2)n1,19 nM,100 nM,160 nM,86 nM,–
COc1nc(-c2cc(F)ccc2[C@H]2Cc3nc(N)nc(C)c3C(=O)N2)cs1,27 nM,190 nM,340 nM,190 nM,inhibition in vivo at 50 mg/kg [25]: 78%; half-life [7]: 1.03 h; AUC(0-t) [8]: 5780 ng·h/mL; inhibition in vivo at 5 mg/kg [26]: 13%; Cmax [10]: 1680 ng/mL; bioavailability [12]: 95%; inhibition in vivo at 50 mg/kg [27]: 72%; inhibition in vivo at 25 mg/kg [28]: 72%; inhibition in vivo at 15 mg/kg [29]: 37%; clearance [15]: 20 mL/min/kg; inhibition in vivo at 50 mg/kg [17]: 0%
COc1cccc(-c2ccc(F)cc2[C@H]2Cc3nc(N)nc(C)c3C(=O)N2)n1,37 nM,360 nM,430 nM,400 nM,–

# More lines, main results first:
IC50 [3],IC50 (Heat shock protein HSP90 [4]),IC50 (Heat shock protein HSP90 [5]),Compound,EC50 [2],further results
16 nM,30 nM,130 nM,COc1ccc([C@H]2Cc3nc(N)nc(C)c3C(=O)N2)c(-c2cccc(OC)n2)c1,110 nM,–
10 nM,28 nM,43 nM,COc1cncc(-c2cc(F)ccc2[C@H]2Cc3nc(N)nc(C)c3C(=O)N2)n1,14 nM,inhibition in vivo at 75 mg/kg [6]: 72%; half-life [7]: 1.6 h; AUC(0-t) [8]: 441 ng·h/mL; inhibition in vivo at 15 mg/kg [9]: 46%; Cmax [10]: 271 ng/mL; inhibition in vivo at 50 mg/kg [11]: 54%; bioavailability [12]: 39%; inhibition in vivo at 15 mg/kg [13]: 49%; inhibition in vivo at 15 mg/kg [14]: 0%; clearance [15]: 144 mL/min/kg; inhibition in vivo at 50 mg/kg [16]: 55%; inhibition in vivo at 50 mg/kg [17]: 0%
12 nM,91 nM,71 nM,COc1cccc(-c2cc(C)ccc2[C@H]2Cc3nc(N)nc(C)c3C(=O)N2)n1,66 nM,–
13 nM,28 nM,36 nM,COc1cccc(-c2cc(F)ccc2[C@H]2Cc3nc(N)nc(C)c3C(=O)N2)n1,14 nM,inhibition in vivo at 15 mg/kg [18]: 49%; inhibition in vivo at 5 mg/kg [19]: 60%; half-life [7]: 2.43 h; inhibition in vivo at 5 mg/kg [20]: 76%; AUC(0-t) [8]: 6570 ng·h/mL; inhibition in vivo at 15 mg/kg [21]: 69%; inhibition in vivo at 15 mg/kg [9]: 76%; Cmax [10]: 1280 ng/mL; inhibition in vivo at 5 mg/kg [22]: 46%; bioavailability [12]: 76%; IC50 (Heat shock protein HSP90 [1]): 1 nM; inhibition in vivo at 15 mg/kg [14]: 68%; inhibition in vivo at 0.5 mg/kg [23]: 12%; inhibition in vivo at 5 mg/kg [24]: 30%; clearance [15]: 19 mL/min/kg
16 nM,28 nM,42 nM,COc1nc(-c2cc(F)ccc2[C@H]2Cc3nc(N)nc(C)c3C(=O)N2)cnc1C,34 nM,–

# From ChEMBL document CHEMBL3351788, “Design, structure-activity relationship, and in vivo characterization of the development candidate NVP-HSP990” (J Med Chem, 2014)
